This passage reports IC50 results from BindingDB's records for doi:10.1021/jm9008532 (Universite Catholique De Louvain, 2009).

For the experiment, the target named is T1, Fatty-acid amide hydrolase 1 (Homo sapiens, UniProt O00519).
T1 sequence (O00519 whole entry): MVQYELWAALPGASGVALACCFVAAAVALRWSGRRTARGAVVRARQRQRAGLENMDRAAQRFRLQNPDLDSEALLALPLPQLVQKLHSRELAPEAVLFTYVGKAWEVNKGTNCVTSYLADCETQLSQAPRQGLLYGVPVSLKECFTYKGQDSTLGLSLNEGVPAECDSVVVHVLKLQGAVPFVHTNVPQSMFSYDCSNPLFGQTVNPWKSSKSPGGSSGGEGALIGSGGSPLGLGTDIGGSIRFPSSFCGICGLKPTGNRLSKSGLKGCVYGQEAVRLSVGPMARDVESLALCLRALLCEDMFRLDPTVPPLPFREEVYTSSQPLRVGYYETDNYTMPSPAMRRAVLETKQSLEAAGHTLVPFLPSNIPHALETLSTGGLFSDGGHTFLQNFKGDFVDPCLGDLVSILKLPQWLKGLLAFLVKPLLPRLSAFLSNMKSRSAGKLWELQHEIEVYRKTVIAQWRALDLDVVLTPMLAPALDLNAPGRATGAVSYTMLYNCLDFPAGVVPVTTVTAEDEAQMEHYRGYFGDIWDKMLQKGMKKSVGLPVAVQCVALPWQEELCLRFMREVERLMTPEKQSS
Briefly: Inhibition of human recombinant FAAH using [3H]anandamide by competitive hydrolysis assay. Summed up:
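Compounds were added in DMSO, with DMSO alone as control, plus [3H]-AEA at 2 μM final, 37 °C for 10 min. The reaction was stopped on ice with cold chloroform/methanol (1:1), and the aqueous phase was counted by LSC with the buffer-only blank subtracted. IC50 is the mean of three independent experiments.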

Consider `CC(=O)O[C@@H]1[C@@H]([C@@H](C)OC(=O)CCc2ccccc2)C(=O)N1C(=O)CCc1ccccc1` [1-(3-Phenylpropanoyl)-(3R,4R)-3-[1(R)-(3-phenylpropanoyloxy)-ethyl]-4-(acetoxy)-azetidin-2-one], for which the IC50 came to 2190 nM.

What is called IC50 is the concentration needed to halve the response being measured.
